Hits are enriched below; roughly 2.5% of the tested compounds scored in any of these assays.
NSD2 inh: blocks human histone methyltransferase NSD2; O96028; NSD2 peptide methylation, AlphaScreen, 120 min; inhibition, % at 12.5 µM; 310,000 tested, 0.54% active; AID 743445
Target sequence (O96028 whole entry, looked up): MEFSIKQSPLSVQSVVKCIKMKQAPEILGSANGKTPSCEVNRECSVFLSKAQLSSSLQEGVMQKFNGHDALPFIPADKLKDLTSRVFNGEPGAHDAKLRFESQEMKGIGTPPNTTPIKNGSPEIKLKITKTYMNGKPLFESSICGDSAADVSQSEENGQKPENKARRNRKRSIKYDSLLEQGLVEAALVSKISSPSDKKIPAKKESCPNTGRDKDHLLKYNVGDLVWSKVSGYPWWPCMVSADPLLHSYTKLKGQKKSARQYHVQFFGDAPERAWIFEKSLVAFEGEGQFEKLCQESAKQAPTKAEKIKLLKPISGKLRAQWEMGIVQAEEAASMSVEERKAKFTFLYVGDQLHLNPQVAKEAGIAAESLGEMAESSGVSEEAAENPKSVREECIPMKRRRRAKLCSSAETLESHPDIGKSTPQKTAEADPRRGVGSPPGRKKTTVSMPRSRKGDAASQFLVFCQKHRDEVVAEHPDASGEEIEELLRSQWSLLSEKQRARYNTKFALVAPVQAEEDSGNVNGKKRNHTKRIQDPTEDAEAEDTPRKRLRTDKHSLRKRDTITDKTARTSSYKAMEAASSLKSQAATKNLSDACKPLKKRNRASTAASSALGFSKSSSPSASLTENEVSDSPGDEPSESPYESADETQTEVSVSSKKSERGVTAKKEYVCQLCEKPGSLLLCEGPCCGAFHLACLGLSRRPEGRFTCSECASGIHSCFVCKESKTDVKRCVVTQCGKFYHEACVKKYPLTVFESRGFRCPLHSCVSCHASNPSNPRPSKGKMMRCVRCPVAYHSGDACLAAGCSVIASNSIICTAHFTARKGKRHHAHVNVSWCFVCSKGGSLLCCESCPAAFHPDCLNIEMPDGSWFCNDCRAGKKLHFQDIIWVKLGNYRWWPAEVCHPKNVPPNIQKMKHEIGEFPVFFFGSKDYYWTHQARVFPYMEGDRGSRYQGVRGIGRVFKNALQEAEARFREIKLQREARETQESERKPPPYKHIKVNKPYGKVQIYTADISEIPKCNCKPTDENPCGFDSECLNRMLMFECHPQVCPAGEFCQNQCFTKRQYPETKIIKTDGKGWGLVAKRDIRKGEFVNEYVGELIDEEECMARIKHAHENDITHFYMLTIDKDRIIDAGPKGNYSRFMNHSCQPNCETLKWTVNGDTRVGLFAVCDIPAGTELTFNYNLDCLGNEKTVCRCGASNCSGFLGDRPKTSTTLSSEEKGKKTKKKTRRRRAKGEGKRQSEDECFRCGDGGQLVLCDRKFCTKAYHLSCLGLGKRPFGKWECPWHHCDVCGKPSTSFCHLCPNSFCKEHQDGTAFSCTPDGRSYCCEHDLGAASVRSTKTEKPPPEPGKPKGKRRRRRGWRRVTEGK
CDK5 p35 inh: inhibitors of human CDK5/p35 kinase; 330,000 tested, 0.01% active; Recombinant CDK5/p35, ADP-Glo luminescence, 60 min; Q00535+Q15078; inhibition, % at 10 µM; AID 488839;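 active = highest replicate inhibition of at least 50% and at least 75% of replicates reaching 50%; inconclusive = only one of the two criteria met; inactive = both criteria failed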;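 note: plate controls were DMSO neutral control for no effect and GW8510 at 10 µM for full effect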
Dyrk1A ADPGlo: inhibitors of rat Dyrk1A kinase. 310,000 tested, 0.43% active. inhibition, % at 12.5 µM. Q63470. ADP-Glo luminescence, NFATc1 peptide;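 note: plate controls were vehicle with enzyme for no effect and no enzyme for full effect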
SR-BI HDL uptake: mouse SR-BI HDL lipid transfer inhibition | Q61009 | 320,000 tested, 0.96% active | AID 488896 | ldlA[mSR-BI] CHO cells, DiI-HDL uptake fluorescence, 3 h | inhibition, % at 12.5 µM;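 active = mean replicate inhibition of at least 70% and a set share of replicates each scoring 70 or more; inconclusive = meets just one of the two criteria; inactive = fails both criteria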;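 note: 0% = median of neutral control wells and 100% = median of positive control wells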
SR-BI DiI-HDL act: activators of SR-BI mediated HDL lipid uptake; CHO ldlA[mSR-BI] cells, DiI-HDL uptake fluorescence, 3 h; 100 = double the neutral-control signal; activation, % at 12.5 µM; 320,000 tested, 0.096% active;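 active = mean replicate activation of at least 60% and every replicate at or above 60%; inconclusive = mean or all-replicate condition met, but not both; inactive = mean below 60% and not all replicates reaching 60%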;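 note: 0% = median plate neutral-control signal and 100% = twice that signal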
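system = CHO ldlA[mSR-BI] cells, LDL receptor-null, SR-BI overexpressing | medium = Ham's F12 with 0.5% BSA, HEPES 25 mM, pH 7.4 | probe or stimulus = DiI-HDL 10 µg/mL | compound dosing = single-point compound dose | incubation = compound exposure 3 h, 37 °C | technique = DiI fluorescence, bottom read | read-out = cell-associated DiI fluorescence as measure of HDL uptake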
dFosB activator: activators of mouse delta FosB homodimer; activation, % at 25 µM; 340,000 tested, 0.99% active; purified delta FosB, TAMRA-CDK5 oligo fluorescence polarization; percent of positive-control signal above neutral wells; P13346;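 active = mean activation above about 17%, with every replicate also reaching it, limit read from the data, passing the limit was not always enough; inconclusive = only one of the two conditions met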
The depositor's hits bear a star; ? = inconclusive; . = no result given. Cut-off read from the data, not from the text of the source, unless noted: active = inhibition above about 50%; inactive = the rest.

SMILES	NSD2 inh	CDK5 p35 inh	Dyrk1A ADPGlo	SR-BI HDL uptake	SR-BI DiI-HDL act	dFosB activator
C/C(=N\NC(=O)c1c(Cl)cnn1C)c1cccc(NC(=O)c2ccc(C)cc2)c1	-0.9	1.2	-8.2	84.8*	-84.8	-2.5
O=C(Nc1ccncc1)c1ccc2c(c1)S(=O)(=O)c1ccccc1C2=O	.	-0.8	1.1	1.8	-1.8	1.9
COc1cc2c(cc1NC(=O)c1cccnc1)oc1ccccc12	1.8	-1.9	2.8	.	.	1.5
C=CCOc1c(Br)cc(/C=C2\SC(=Nc3ccccc3)NC2=O)cc1OC	-2.5	-0.5	-2.8	72.0*	-72.0	3.6
COc1ccc(C(=O)O)cc1S(=O)(=O)Nc1ccc(N2CCCCC2)cc1	1.5	-1.5	5.6	-26.0	26.0	3.0
COc1ccc(-c2[nH]c(-c3ccc(SC)cc3)nc2SCC(=O)Nc2nccs2)cc1	-0.4	-0.1	1.5	87.2*	-87.2	12.2
CCOc1ccc(/C=N/NC(=O)Cc2csc(Nc3cccc(C(F)(F)F)c3)n2)cc1	29.3	-0.9	-3.8	76.8*	-76.8	-1.2
CC(C)c1ccc(S(=O)(=O)N2CCN(CC(=O)c3ccc(O)c(O)c3)CC2)cc1	95.9*	3.1	-0.3	10.9	-10.9	3.3
COc1ccc(CCNC(=O)Cn2nnc(C(=O)Nc3ccc(Br)cc3)c2N)cc1OC	6.8	.	.	51.9	-51.9	14.6
CC1CCN(c2nnc(-c3ccccc3)c3ccccc23)CC1	13.4	-0.7	1.6	83.7*	-83.7	-10.2
Cc1ccc2[nH]cc(S(=O)(=O)c3ccc(C)c(C)c3)c(=O)c2c1	-2.8	0.8	1.6	-12.4	12.4	1.4
O=C(Nc1ccc(N2CCCC2)cc1)c1ccc2ccccc2c1	-0.6	-0.6	-0.2	88.5*	-88.5	10.1
COc1cc(OC)cc(C(=O)NC(=S)Nc2cc3oc4ccccc4c3cc2OC)c1	1.3	0.2	-4.2	80.6*	-80.6	-10.3
CCSc1nc2cc(OC)c(OC)cc2c(=O)n1CCc1ccccc1	-1.9	-0.5	5.1	71.0*	-71.0	-5.1
FC(F)Oc1ccc(/C=N/c2c(-c3ccc(OC(F)F)cc3)nc3n2CCS3)cc1	-0.6	1.2	6.7	73.7*	-73.7	-7.3
Cc1cc(C)nc(N/N=C/C2=C(N3CCOCC3)C(=C/c3ccccc3)/CC2)n1	2.5	2.8	12.2	90.4*	-90.4	-0.2
Cc1cccc(C(=O)OCC(=O)Nc2ccccc2C(=O)NC2CC2)c1	-2.1	0.1	.	-17.8	17.8	-4.6
CC(=NCCCn1ccnc1)C1=C(O)c2ccccc2C1=O	0.1	-3.2	45.3	-60.5	60.6*	-21.2
COc1ccc(NC(=O)c2ccc(Cl)c(NC(=O)c3cccnc3)c2)cc1	0.2	.	.	.	.	.
COc1cc(OC)c2cc(C(=O)N/N=C/c3ccccc3O)[nH]c2c1	2.3	-1.1	2.7	122.9*	-122.9	7.7
COc1ccc(C(=O)NN)cc1COc1ccc(Br)cc1	-0.9	-1.9	-2.7	97.4*	-97.4	-12.5
Cc1ccccc1NCC(=O)N/N=C/c1ccc[nH]1	-1.5	.	.	.	.	.
COc1ccc(NC(=O)c2cn(-c3ccccc3)nc2-c2cc3ccccc3o2)cc1	-1.5	0.2	-3.5	81.3*	-81.3	-4.6
CC1(NC(=O)C2CCN(C(=O)Nc3ccccc3)CC2)CCS(=O)(=O)C1 (centres undefined)	-3.1	-0.7	-3.7	-31.8	31.8	1.4
COc1cccc(NC(=O)CN(C)C(=O)CNC(=O)c2ccc3ccccc3c2)c1	-3.6	0.6	6.0	4.9	-4.9	-10.2
SMILES	NSD2 inh	CDK5 p35 inh	Dyrk1A ADPGlo	SR-BI HDL uptake	SR-BI DiI-HDL act	dFosB activator
CC(C(=O)Nc1ccc(C(=O)O)c(O)c1)N1C(=O)/C(=C\c2ccco2)SC1=S (centres undefined)	.	-1.5	3.3	-20.1	20.1	-6.4
COc1ccc(/C=C/C(=O)NCc2cn(C)nc2C)cc1COc1ccc(Cl)cc1Br	-0.1	0.8	0.5	11.5	-11.5	?
Cc1ccc(NS(=O)(=O)c2cc(NC(=O)c3cc4c(s3)CCCC4)ccc2C)c(C)c1	0.4	-4.2	-1.2	82.8*	-82.8	2.2
Cc1ccccc1CN1C(=O)C(C)Sc2ccc(-c3ccco3)cc21 (centres undefined)	1.9	.	.	.	.	.
OCCNCc1cccc(-c2ccccc2)c1O	-1.4	-1.2	-5.6	0.2	-0.2	-1.6
O=C(Nc1ccc(N2CCCC2)cc1)c1cccc(Cl)c1Cl	1.8	2.6	-2.3	78.8*	-78.8	0.9
COc1ccc(N=c2cc(-c3ccc(O)cc3)oc3ccccc23)cc1	3.6	-1.6	2.5	64.6	-64.6	42.0*
CC(C)C(=O)Nc1ccc(C(=O)N/N=C/c2cc(Br)cc(Br)c2O)cc1	-2.3	-0.2	-4.2	146.5*	-146.5	13.1
CN(C)CCN1C(=O)c2cccc3cc([N+](=O)[O-])cc(c23)C1=O	8.5	0.9	2.2	-4.9	4.9	49.1*
O=Cc1c(Sc2ccccn2)nc2ccccn2c1=O	3.7	1.4	1.2	77.3*	-77.3	-2.7
Cc1nc(-c2ccc(Cl)cc2)sc1C1(C)CC(c2cccc([N+](=O)[O-])c2)=NO1 (centres undefined)	.	0.9	-5.6	9.3	-9.3	1.7
Cc1oc(-c2ccccc2)cc1C(=O)Nc1ccccc1	-1.6	-1.7	0.9	89.8*	.	-1.7
O=C(CSc1nc2cc(C(=O)O)ccc2c(=O)n1-c1ccc(F)cc1)Nc1ccc(F)c(F)c1F	-2.2	-0.9	12.3	-6.1	6.1	-5.3
CCn1c2ccccc2c2cc(NC(=O)COC(=O)c3ccc(O)cc3)ccc21	24.6	1.2	8.2	50.3	-50.3	15.3
CSCc1ccc(C(=O)NCCSc2ccc(Br)cc2)cc1	-5.7	-1.7	-2.4	-1.2	.	7.3
Cc1cc(NC(=O)CCCN2C(=O)/C(=C/c3ccccc3Cl)SC2=S)no1	-4.3	1.2	2.3	12.5	-12.5	36.9*
Cc1ccc(N=Nc2ccc(O)c(/C=N\NC(=O)c3ccc(N)cc3)c2)cc1C	0.0	0.8	3.1	114.7*	-114.7	46.8*
CN(Cc1cnn(C)c1)C(=O)c1cc(COc2c(F)cccc2F)on1	0.7	0.2	-8.2	-10.7	10.7	4.5
COc1ccc(NC(=O)c2cc(-c3ccccc3)oc2C)cc1	-0.6	-0.1	-1.0	3.4	-3.4	0.8
Cc1c(C(=O)N/N=C/c2ccccc2Cl)[nH][nH]c1=O	13.4	.	.	.	.	.
CC(C)C(NC(=O)C12CC3CC(CC(C3)C1)C2)C(=O)N/N=C/C1=C(N2CCOCC2)C(=C\c2ccc([N+](=O)[O-])cc2)/CC1 (centres undefined)	0.3	0.0	1.1	98.9*	-98.9	-8.4
O=C(Nc1ccc(N2CCCC2)cc1)c1ccccc1F	-4.4	4.6	1.2	2.1	-2.1	25.8*
